The record followed here is ChEMBL document CHEMBL1926592, “Synthesis and in vitro evaluation of fluorinated styryl benzazoles as amyloid-probes” (Bioorg Med Chem, 2011).

Structures are written as SMILES. Calls of active or inactive are those of the source. The rule behind the calls is not given here.

The species named for series [1] is Homo sapiens. Nature of the series: Binding affinity to human insulin fibril assessed as intrinsic fluorescence intensity.
In series [2] the target is Alpha-synuclein (Homo sapiens) (UniProt P37840). Nature of the series: Binding affinity to human alpha-synuclein monomer expressed in Escherichia coli BL21 by fluorescence intensity assay.
For series [3] the target is unchanged. Nature of the series: Binding affinity to human alpha-synuclein fibril by fluorescence intensity assay.
The nature of series [4]: Binding affinity to human insulin fibril by fluorescence intensity assay. In outline: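 Fibrils grown from human insulin (3 mg/mL, Tris-HCl 50 mM pH 3), E. coli-expressed human α-syn (3 mg/mL, pH 7.4) or Aβ(1–42) (0.5 mg/ml, 1% NH4OH). Fibril level taken as supernatant protein depletion. Fixed fibrils (3.5–11.35) titrated with ligand (DMSO stock diluted into 50 mM Tris-HCl pH 7.4). Plate-reader intensity read at each ligand's maximal excitation/emission wavelengths, dye blanks subtracted. Kd from single-site saturation fit.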

The target of series [5] is T1, Amyloid-beta precursor protein (Homo sapiens, UniProt P05067). Nature of the series: Binding affinity to human amyloid beta (1 to 42) fibril assessed as increase in intrinsic fluorescence intensity at 2.25 uM relative to equimolar monomeric specie.
T1 sequence (P05067 whole entry): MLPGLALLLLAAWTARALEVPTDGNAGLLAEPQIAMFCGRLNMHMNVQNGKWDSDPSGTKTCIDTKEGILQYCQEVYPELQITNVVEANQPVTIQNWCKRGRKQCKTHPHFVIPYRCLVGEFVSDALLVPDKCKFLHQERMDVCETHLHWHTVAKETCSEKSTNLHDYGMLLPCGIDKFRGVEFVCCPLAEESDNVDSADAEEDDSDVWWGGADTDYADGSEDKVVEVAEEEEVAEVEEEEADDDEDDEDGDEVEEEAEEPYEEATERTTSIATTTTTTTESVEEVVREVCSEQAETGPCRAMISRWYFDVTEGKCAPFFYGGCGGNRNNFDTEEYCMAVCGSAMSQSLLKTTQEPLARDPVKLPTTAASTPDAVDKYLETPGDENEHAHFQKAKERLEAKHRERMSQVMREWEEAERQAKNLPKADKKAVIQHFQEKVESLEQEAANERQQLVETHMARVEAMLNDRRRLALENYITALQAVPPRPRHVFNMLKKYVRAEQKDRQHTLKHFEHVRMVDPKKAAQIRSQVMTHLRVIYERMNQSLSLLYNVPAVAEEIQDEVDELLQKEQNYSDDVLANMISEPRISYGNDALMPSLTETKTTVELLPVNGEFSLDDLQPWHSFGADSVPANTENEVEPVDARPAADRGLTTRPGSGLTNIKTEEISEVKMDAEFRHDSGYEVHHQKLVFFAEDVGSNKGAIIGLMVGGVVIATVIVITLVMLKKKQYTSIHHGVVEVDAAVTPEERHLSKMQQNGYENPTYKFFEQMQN
Series [6] addresses T1, Amyloid-beta precursor protein. Nature of the series: Binding affinity to human amyloid beta (1 to 42) monomer by fluorescence intensity assay.
The species entered for series [7] is Homo sapiens. The series can be described thus: Binding affinity to human […] fibril assessed as increase in intrinsic fluorescence intensity at 2.25 uM relative to equimolar monomeric specie.
Series [8] has as its target T1, Amyloid-beta precursor protein. The series can be described thus: Binding affinity to human amyloid beta (1 to 42) fibril assessed as intrinsic fluorescence intensity.
The target in a further series is Insulin (Homo sapiens) (UniProt P01308). Nature of the series: Binding affinity to human insulin monomer by fluorescence intensity assay.
Sequence of Insulin (Homo sapiens) (P01308 whole entry): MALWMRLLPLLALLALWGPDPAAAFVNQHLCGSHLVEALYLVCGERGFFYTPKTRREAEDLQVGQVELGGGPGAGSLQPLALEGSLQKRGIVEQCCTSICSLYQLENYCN
The species named for series [9] is Homo sapiens. The series can be described thus: Binding affinity to human insulin fibril assessed as increase in intrinsic fluorescence intensity at 2.25 uM relative to equimolar monomeric specie.
For series [10], the species on record is Homo sapiens. The series can be described thus: Binding affinity to human […] fibril assessed as intrinsic fluorescence intensity.
In the next series the target is Albumin (Bos taurus, UniProt P02769). Nature of the series: Binding affinity to bovine serum albumin by fluorescence intensity assay. In kind it is ADME. Conditions: cattle, isolated protein. The method in brief:
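BSA titrated with increasing ligand concentrations in 50 mM Tris-HCl pH 7.4, in the same way as the fibril assays. Intrinsic fluorescence intensity was read on a plate reader with dye-blank background subtracted. Kd came from a single-site saturation curve fit.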

Series [11] addresses T1, Amyloid-beta precursor protein. Nature of the series: Binding affinity to human amyloid beta (1 to 42) fibril by fluorescence intensity assay. The method in brief:
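Fibrils grown from human insulin (3 mg/mL, Tris-HCl 50 mM pH 3), E. coli-expressed human α-syn (3 mg/mL, pH 7.4) or Aβ(1–42) (0.5 mg/ml, 1% NH4OH). Fibril level taken as supernatant protein depletion. Plate-reader intensity read at each ligand's maximal excitation/emission wavelengths, dye blanks subtracted. Kd from single-site saturation fit.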

Sequence of Albumin (P02769 whole entry): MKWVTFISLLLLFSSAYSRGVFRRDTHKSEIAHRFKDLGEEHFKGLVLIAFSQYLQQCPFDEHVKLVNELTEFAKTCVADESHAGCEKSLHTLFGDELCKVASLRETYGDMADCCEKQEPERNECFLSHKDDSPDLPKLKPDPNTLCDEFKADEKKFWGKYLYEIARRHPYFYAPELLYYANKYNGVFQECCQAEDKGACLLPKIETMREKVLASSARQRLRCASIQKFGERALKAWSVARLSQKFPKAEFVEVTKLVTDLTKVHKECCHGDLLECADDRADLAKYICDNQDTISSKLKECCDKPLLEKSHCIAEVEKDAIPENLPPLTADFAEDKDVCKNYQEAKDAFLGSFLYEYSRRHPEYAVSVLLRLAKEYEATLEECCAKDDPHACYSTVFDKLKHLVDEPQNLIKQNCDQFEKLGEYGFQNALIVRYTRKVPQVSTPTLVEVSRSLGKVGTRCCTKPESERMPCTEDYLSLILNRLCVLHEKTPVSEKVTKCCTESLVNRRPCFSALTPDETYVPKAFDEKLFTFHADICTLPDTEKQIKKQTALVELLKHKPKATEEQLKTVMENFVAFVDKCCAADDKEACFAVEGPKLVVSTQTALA

As to `CN(CCF)c1ccc(/C=C/c2nc3ccccc3[nH]2)cc1`, the result (in the series listed under Homo sapiens [1]; in [8]; in the series listed under Homo sapiens [10]) was Active. The outcome (in [2]; in [6]; on Insulin (Homo sapiens)) was inactive. The results for the Kd in series [3], in [4] and in [11] were 3.31 µM⁻¹, 1.54 µM⁻¹ and 3.63 µM⁻¹, respectively. Besides, the fold change (FC) in series [5] worked out at 2.71; in the series listed under Homo sapiens [7] it was 4.5; in the series filed under Homo sapiens [9], 2.49. The Activity entry at Albumin was “Not Active”.

Take `CN(CCF)c1ccc(/C=C/c2nc3ccccc3n2C)cc1`: the result (in the series listed under Homo sapiens [1]; in series [8]; in the series listed under Homo sapiens [10]) was Active. In addition, the result (in series [2]; in series [6]; at Insulin (Homo sapiens)) was inactive. The Kd in series [3] was determined as 1.81 µM⁻¹; in [4] it was 1.22 µM⁻¹; in [11] it was 5.19 µM⁻¹. The figures for the fold change (FC) (in series [5]; in the series filed under Homo sapiens [7]; in the series listed under Homo sapiens [9]) were 5.17, 2.23 and 3.63, respectively. The Activity result at Albumin is “Not Active”.

`CN(CCF)c1ccc(/C=C\c2nc3ccccc3n2C)cc1`: the outcome (in the series listed under Homo sapiens [1]; in series [8]; in the series listed under Homo sapiens [10]) was Active. Moreover, the result (in series [2]; in series [6]; at Insulin (Homo sapiens)) was inactive. Also, the Kd in [3] was found to be 1.85 µM⁻¹; in series [4], 3.86 µM⁻¹; in series [11], 3.52 µM⁻¹. The figures for the fold change (FC) (in [5]; in the series listed under Homo sapiens [7]; in the series filed under Homo sapiens [9]) were 5.9, 2.84 and 2.84, respectively. Further, at Albumin, the Activity entry is recorded as “Not Active”.

Consider `CN(CCF)c1ccc(/C=C/c2nc3ccccc3o2)cc1`, for which the result (in the series filed under Homo sapiens [1]; in [8]; in the series listed under Homo sapiens [10]) was Active. Further, the outcome (in series [2]; in series [6]; at Insulin (Homo sapiens)) was inactive. Besides, the Kd in [3] amounted to 3.24 µM⁻¹; in series [4], 2.28 µM⁻¹; in [11], 4.48 µM⁻¹. For the same compound, the fold change (FC) is 2.69 in series [5], 1.98 in the series listed under Homo sapiens [7] and 1.98 in the series filed under Homo sapiens [9]. In addition, the Activity entry on Albumin is “Not Active”.

Consider `CN(CCF)c1ccc(/C=C\c2nc3ccccc3[nH]2)cc1`, for which the result (in the series listed under Homo sapiens [1]; in series [8]; in the series filed under Homo sapiens [10]) was Active. The result (in [2]; in series [6]; on Insulin (Homo sapiens)) was inactive. Also, at Albumin, the Activity result is “Not Active”.

Take `CN(CCF)c1ccc(/C=C/c2nc3ccccc3s2)cc1`: the result (in the series listed under Homo sapiens [1]; in [8]; in the series listed under Homo sapiens [10]) was Active. Also, the result (in [2]; in series [6]; on Insulin (Homo sapiens)) was inactive. The Kd in series [3] is 1.38 µM⁻¹; in series [4] it was 1.79 µM⁻¹; in series [11], 10.67 µM⁻¹. The fold change (FC) in series [5] amounted to 7.41; in the series listed under Homo sapiens [7] it was 4.48; in the series filed under Homo sapiens [9], 3.3. Also, the Activity entry at Albumin was “Not Active”.

`CN(CCF)c1ccc(/C=C\c2nc3ccccc3s2)cc1`: the result (in the series listed under Homo sapiens [1]; in series [8]; in the series filed under Homo sapiens [10]) was Active. In addition, the outcome (in series [2]; in [6]; at Insulin (Homo sapiens)) was inactive. In addition, the Kd in series [3] worked out at 7.35 µM⁻¹; in [4], 8.59 µM⁻¹; in series [11], 23.96 µM⁻¹. For the same compound, the fold change (FC) amounted to 11.3 in series [5], 9.48 in the series listed under Homo sapiens [7] and 2.98 in the series listed under Homo sapiens [9]. Further, on Albumin, the Activity entry is “Not Active”.

On to `Cc1ccc2c(c1)sc(-c1ccc(N(C)C)cc1)[n+]2C.[Cl-]` [THIOFLAVIN T], for which the Kd in series [4] is 2.54 µM⁻¹.

As for `CN(CCF)c1ccc(/C=C\c2nc3ccccc3o2)cc1`, the outcome (in the series listed under Homo sapiens [1]; in [8]; in the series filed under Homo sapiens [10]) was Active. For the same compound, the result (in series [2]; in series [6]; at Insulin (Homo sapiens)) was inactive. Besides, the Kd in [3] was 7.43 µM⁻¹; in [4] it was 3.24 µM⁻¹; in series [11], 5.99 µM⁻¹. Besides, the fold change (FC) stood at 1.28 in series [5], 1.63 in the series listed under Homo sapiens [7] and 1.6 in the series listed under Homo sapiens [9]. In addition, at Albumin, the Activity result is “Not Active”.
